# Screening results as filed in PubChem BioAssay.
# TRPC4 agonist = opens the mouse TRPC4 cation channel; Q9QUQ5; HEK293 TRPC4beta/mu-opioid, Fluo4 calcium fluorescence; stronger effect = higher value; B-score at 10 µM; 310,000 tested, 0.49% active; AID 2237;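 active = B-score above 5 SD of library B-scores, and initial fluorescence ratio not above library mean plus 5 SD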;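 also: positive B-score marks a calcium rise read as TRPC4 activation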
# Target sequence (Q9QUQ5 whole entry, looked up): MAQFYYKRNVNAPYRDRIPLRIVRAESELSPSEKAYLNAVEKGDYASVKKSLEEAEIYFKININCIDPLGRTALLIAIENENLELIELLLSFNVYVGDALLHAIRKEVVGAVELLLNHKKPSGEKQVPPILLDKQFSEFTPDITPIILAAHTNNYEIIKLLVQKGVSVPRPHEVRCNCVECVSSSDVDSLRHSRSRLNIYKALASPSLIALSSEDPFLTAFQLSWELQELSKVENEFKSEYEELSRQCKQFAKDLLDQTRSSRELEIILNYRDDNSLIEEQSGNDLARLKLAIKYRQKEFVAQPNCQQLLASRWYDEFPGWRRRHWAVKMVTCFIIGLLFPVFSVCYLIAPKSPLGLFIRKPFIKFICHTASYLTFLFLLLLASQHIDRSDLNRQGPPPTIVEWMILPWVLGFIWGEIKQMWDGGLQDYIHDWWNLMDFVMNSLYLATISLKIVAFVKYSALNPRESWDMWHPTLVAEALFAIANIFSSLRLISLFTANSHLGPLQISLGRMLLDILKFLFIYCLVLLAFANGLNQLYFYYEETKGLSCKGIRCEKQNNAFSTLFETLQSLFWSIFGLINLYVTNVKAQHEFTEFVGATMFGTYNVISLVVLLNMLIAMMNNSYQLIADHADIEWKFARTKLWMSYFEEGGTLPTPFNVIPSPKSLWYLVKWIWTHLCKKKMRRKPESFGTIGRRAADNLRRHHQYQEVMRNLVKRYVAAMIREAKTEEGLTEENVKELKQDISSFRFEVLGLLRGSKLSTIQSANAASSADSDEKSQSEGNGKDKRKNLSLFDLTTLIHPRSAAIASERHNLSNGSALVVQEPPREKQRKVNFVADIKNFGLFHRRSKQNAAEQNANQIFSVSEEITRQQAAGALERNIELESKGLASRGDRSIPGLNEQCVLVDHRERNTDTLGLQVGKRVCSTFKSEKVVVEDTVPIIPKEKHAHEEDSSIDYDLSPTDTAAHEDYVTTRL
#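 Assay system – TRPC4beta and mu-opioid receptor HEK293 stable cells · Measured by – Fluo4 fluorescence, kinetic · Schedule – dye loading 45 min room temperature, 110 s kinetic read · Read-out – B-scored integrated calcium fluorescence ratio · Controls – buffer and maximal DAMGO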
# Pemphigus Ab inh = blocks pemphigus antibody binding to human desmoglein-3 | DSG3-coupled beads, scFv-anti-DSG3-GFP binding, flow cytometry; stronger effect = lower value | binding (percent of control), % at 10 µM | 310,000 tested, 0.48% active | AID 588358;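 active = binding more than 3 SD below its plate's average and above zero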;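 also: hits lower antibody fragment binding to DSG3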
# TRPC6 inhibitor = blocks the mouse TRPC6 cation channel | HEK293-TRPC6, membrane potential dye, ACh-evoked depolarization; stronger effect = lower value | B-score at 10 µM | 310,000 tested, 1.1% active | AID 2553;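 active = B-score under library mean minus 3 SD, initial fluorescence not abnormally high, positive integrated signal ratio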;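 also: B-score derived from integrated fluorescence ratio over the kinetic read; more negative B-score means stronger inhibition of depolarization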
# TRPC6 activator = activators of mouse TRPC6 channel; B-score at 10 µM; 310,000 tested, 0.13% active; HEK293-TRPC6 membrane potential dye fluorescence; stronger effect = higher value; Q61143;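 active = B-score of the integrated fluorescence ratio above library mean plus 3 SD, and starting fluorescence ratio within library mean plus 5 SD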;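 also: higher score means more depolarization so channel activation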
# TRPC4 inh = inhibitors of mouse TRPC4 channel; B-score at 10 µM; HEK293 TRPC4beta/mu-opioid, DAMGO-evoked Fluo4 calcium flux; stronger effect = lower value; 300,000 tested, 0.39% active; AID 2247; Q9QUQ5;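 active = B-score over 3 SD under the library average, no early fluorescence shift, positive overall ratio signal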
#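 Assay system – HEK293 line stably carrying TRPC4beta and mu-opioid receptor · Doses – single dose · Detection – Fluo4 calcium-dye fluorescence, kinetic read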
# TRPC4 potent = allosteric potentiators of mouse TRPC4 channel; B-score at 10 µM; AID 2227; Q9QUQ5; HEK293 TRPC4beta/mu-opioid, DAMGO EC20, Fluo-4 Ca2+ flux; stronger effect = higher value; 310,000 tested, 0.42% active;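 active = B-score of calcium response area above 5 SD of library B-scores, with initial fluorescence ratio within 5 SD of library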
# Numbers stand for hits; – = inactive; · = not tested or not shown. Rows were chosen to be rich in hits. Some 2.5% of all compounds tested hit in one or more screens of this group.
SMILES,TRPC4 agonist,Pemphigus Ab inh,TRPC6 inhibitor,TRPC6 activator,TRPC4 inh,TRPC4 potent
O=C(CN(C1CCCCC1)C1CCCCC1)N1CCc2ccccc2C1,–,41,–,–,–,–
CC(C)CN(CC(C)C)c1nc(N)c(C#N)c(CC#N)c1C#N,–,–,–,–,-6,–
Cc1ccc(C)c(C(C)NC(=O)Cc2cccs2)c1 (configuration not stated),–,–,–,–,–,–
CN(C)c1ccc(/C=C/c2cccc[n+]2[O-])cc1,–,–,–,–,–,–
CCC(=O)Nc1cccc(-n2nnnc2SCC(=O)N2CCCCC2)c1,–,–,–,–,–,10
Nc1nc(N)nc(-c2ccccc2)n1,–,–,–,–,–,–
Cc1oc(-c2ccccc2F)nc1CS(=O)CC(=O)NCc1ccc(Cl)cc1 (configuration not stated),–,-12,–,–,–,–
COc1ccc(C(CNC(=O)CN2C(=O)NC3(CCCC3)C2=O)N(C)C)cc1 (configuration not stated),134,–,–,–,–,–
CCN(CC)CCOc1ccc(Br)cc1,–,–,–,–,–,11
COc1ccc(C(CNC(=O)Cc2cccs2)N(C)C)cc1 (configuration not stated),99,·,–,–,–,–
CCn1c(CN2CCN(Cc3ccc(C)cc3)C(CCO)C2)nc2ccccc21 (configuration not stated),172,–,–,–,–,–
O=C(Cc1cccs1)NNC(=S)NC(=O)c1ccccc1,52,–,–,–,–,–
COc1cc(/C=N/Nc2nc3ccccc3[nH]2)ccc1O,–,–,–,–,–,–
O=C(Nc1cccc(Cl)c1)N1CCN(C/C=C/c2ccccc2)CC1,–,·,–,–,–,26
O=C(Nc1nnc(-c2ccccc2Cl)o1)c1nc2ccccc2s1,185,–,–,–,–,–
COc1cccc(C(=O)C2CCCN(C/C=C/c3ccccc3OC)C2)c1 (configuration not stated),–,–,–,–,–,–
CCOc1ccc(-c2cc(NC(=O)c3c(F)cccc3F)c(C(=O)O)s2)cc1,–,–,–,–,-5,–
O=C(/C=C/c1ccc([N+](=O)[O-])cc1)N1CCN(S(=O)(=O)c2cccs2)CC1,–,–,–,–,–,–
CCc1cccc2c(SCC(=O)NCC3CCCO3)nc(-c3ccc(F)cc3)nc12 (configuration not stated),–,78.2,–,–,–,–
O=Cc1cn(CC(=O)Nc2ccc3c(c2)OCO3)c2ccccc12,–,–,–,–,–,–
CC(C)(C)n1nnnc1C(c1cccs1)N(Cc1ccccc1)Cc1ccco1 (configuration not stated),–,–,–,–,–,–
CC1CCN(CCOCCOc2ccccc2-c2ccccc2)CC1,–,–,–,–,-6,–
O=C(c1ccccc1)N1CCN(Cc2cccc(Oc3ccccc3)c2)CC1,–,–,-11,17,–,–
CCn1c(=O)c2sccc2n(CC(=O)NCCC2=CCCCC2)c1=O,–,–,–,–,–,–
COC(=O)C1CN(C(=O)COc2ccc(Cl)cc2Cl)c2ccccc2O1 (configuration not stated),–,–,–,–,–,–
SMILES,TRPC4 agonist,Pemphigus Ab inh,TRPC6 inhibitor,TRPC6 activator,TRPC4 inh,TRPC4 potent
CCN1CCN(c2ccc(NC(=O)c3ccc(Br)o3)cc2)CC1,–,–,–,–,–,–
O=C1c2ccc(Oc3ccc4c(c3)C(=O)N(CCCO)C4=O)cc2C(=O)N1CCCO,71,·,–,–,–,–
O=C(COC(=O)c1ccc(OC(F)F)cc1)NCCC1=CCCCC1,·,–,·,·,·,·
CCc1ccc(C(C(=O)NC(C)(C)CC)N(Cc2ccco2)C(=O)Cn2nnc3ccccc32)cc1 (configuration not stated),–,–,–,–,–,–
Cc1cccc(C(=O)OCN2C(=O)c3ccccc3C2=O)c1[N+](=O)[O-],–,–,–,–,–,–
CCN(C(=O)c1c(-c2ccccc2Cl)noc1C)C1CCCCC1,–,–,–,–,-6,–
Clc1cccc(COn2c(-c3ccc(Cl)cc3Cl)nc3ncccc32)c1,–,–,–,–,-6,–
